Article PMC12866962 (Cell host & microbe, 2026)

Legend:
[1] = test system: ThsA from Escherichia coli; settings: homologous ThsA from Escherichia coli; cited from earlier work
[2] = test system: BaY2 Thoeris system (type II); test: Thoeris protection in liquid media; type: cell-based; settings: for Inhibition of BaY2 Thoeris (phage-induced host population lysis), in words: B. subtilis expressing BaY2 Thoeris, phage SPO1, liquid culture
[3] = test system: BaY2 Thoeris system (type II); test: Phage reproduction of SPO1; type: cell-based; settings: PFUs 15 hours post-infection; 1 mM of compound 1, 333 µM of IP6C, 1 mM of compound 5
In short: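 B. subtilis overnight culture diluted 1:100 in LB; 180 µL added to wells with 2 µL compound stock (DMSO or water). Preincubated 30 min at 30 °C, then ~10,000 PFU SPO1 added; grown at 30 °C, 208 rpm, OD600 every 30 min. After 15 h, cleared supernatant (16,000 g, 10 min) titred by 5 µL drops of 1:10 dilutions on undefended B. subtilis soft-agar lawns.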

BaY2ThsB [4] = molecular target: T1, BaY2ThsB (Bacillus amyloliquefaciens, UniProt I2C644); type: cell-based; settings: for His-ADPR production by ThsB: 500 µM of compound, SPO1-infected B. subtilis Pspank-BaY2ThsB, LC-HRMS
[5] = test system: ThsB (BaY2ThsB or ArThsB); test: Thermal shift assay; type: binding; settings: 5 µM protein, 1 mM compound, in the presence of NAD+
In short: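 BaY2ThsB or ArThsB was mixed with test compound or buffer in 10 mM HEPES pH 7.5, 150 mM NaCl, 5 mM MgCl2 with NAD+.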

BaY2ThsA^Macro [6] = molecular target: T2, BaY2ThsA^Macro (Bacillus amyloliquefaciens, UniProt I2C645); test: IP6C-ADPR and His-ADPR pull-down with BaY2ThsA^Macro; type: binding, Bacillus amyloliquefaciens Y2
[7] = test system: P. aeruginosa MRSN11538 Thoeris system cloned into P. aeruginosa PAO1; test: Thoeris protection in liquid media, P. aeruginosa PAO1:Thoeris + Lit1; type: cell-based; settings: Pseudomonas aeruginosa, PAO1, read-out: IC50 (inhibition of type II Thoeris in P. aeruginosa PAO1:Thoeris)
[8] = test system: P. aeruginosa MRSN11538 Thoeris system cloned into P. aeruginosa PAO1; test: Phage reproduction of Lit1 on P. aeruginosa PAO1:Thoeris II; type: cell-based, Pseudomonas aeruginosa; settings: PFUs 15 hours post-infection; 1 mM of IP6C, 8.2 mM of nicotinamide
In short: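 Overnight P. aeruginosa diluted 1:100 into LB + 10 mM MgSO4. 180 µL went into wells holding 2 µL test compound stock in DMSO or water. After 30 min at 37 °C, ~10,000 PFU Lit1 was added and OD600 read every 30 min at 37 °C. At 15 h, supernatant (16,000 g, 10 min) was titred by drop plaque assay on undefended P. aeruginosa.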

[9] = test system: E. faecalis DS16 Thoeris system cloned into E. faecalis OG1RF; test: Thoeris protection in liquid media, E. faecalis OG1RF:Thoeris + NPV1; type: cell-based; settings: Enterococcus faecalis, read-out: IC50 (inhibition of type II Thoeris in E. faecalis OG1RF:Thoeris)
[10] = test system: E. faecalis DS16 Thoeris system cloned into E. faecalis OG1RF; test: Phage reproduction of NPV1 on E. faecalis OG1RF:Thoeris; type: cell-based, Enterococcus faecalis; settings: PFUs 15 hours post-infection; 10 mM of IP6C, 8.2 mM of nicotinamide
In short: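 Overnight E. faecalis was diluted 1:1000 into THB + 10 mM MgSO4 and added to compound-containing wells. After 1 h at 37 °C, ~1,000 PFUs NPV1 were added, with OD600 read every 30 min. At 15 h, culture was spun at 16,000 g for 10 min. Supernatant PFUs were titred by small-drop plaque assay on defenceless E. faecalis and compared with input PFUs. Mean ± SEM, three biological replicates.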

[11] = test system: Thoeris system in the P. aeruginosa MRSN11538 clinical isolate; type: cell-based; settings: Pseudomonas aeruginosa, read-out: IC50 (sensitization of P. aeruginosa MRSN11538 WT to Lit1)
In short: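 Liquid lysis assay. Host overnight culture diluted 1:100 into LB + 10 mM MgSO4; 180 µL added per well over 2 µL test compound stock (DMSO or water); 30 min at 37 °C before ~10,000 PFU Lit1. OD600 recorded every 30 min at 37 °C. Thoeris strength derived from integrated area under the lysis curve, normalized to no-compound and no-defense controls.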

[12] = test system: Thoeris system in the P. aeruginosa MRSN11538 clinical isolate; test: Phage reproduction of Lit1 on P. aeruginosa MRSN11538; type: cell-based, Pseudomonas aeruginosa; settings: PFUs 20 hours post-infection; 1 mM of IP6C, 8.2 mM of nicotinamide
[13] = test system: P. aeruginosa PAO1:Thoeris; test: Preliminary phage therapy model in mice infected with PAO1:Thoeris; type: in vivo, BALB/c mice; settings: PAO1:Thoeris i.p. infection, IP6C only
[14] = Toxicity test of compounds in mice; type: in vivo
[15] = test system: human cell lines (hTERT RPE-1, HDFn); test: Human cell viability assay; type: cell-based; settings: 72 hours, Cell Titer Glo 2.0
In short: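 hTERT RPE-1 and neonatal dermal fibroblasts were kept in DMEM with 10% FBS, penicillin/streptomycin, 37 °C, 5% CO2, and tested mycoplasma-negative. Cells were seeded at 2,000/well. After 24 h, medium was replaced with 0.1% DMSO vehicle or test compound (stock 1 M in DMSO), six replicate wells per dose. Luminescence was read after 72 h and expressed as percent viability relative to vehicle.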

[16] = test system: Staphylococcus aureus USA300; test: Polymicrobial model culture, S. aureus CFUs; type: cell-based; settings: 300 µM IP6C, 8.5 hours
[17] = test system: Streptococcus sanguinis SK36; test: Polymicrobial model culture, S. sanguinis CFUs; type: cell-based; settings: 300 µM IP6C, 8.5 hours
In short: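 S. aureus USA300, S. sanguinis SK36 and P. aeruginosa PAO1:Thoeris II overnights were mixed 1:1:1, then diluted 1:100 into TSB + 0.5% yeast extract + 10 mM MgSO4. Wells received DMSO or test compound, plus Lit1 (MOI 0.0001) or LB. Incubation was 8.5 h at 37 °C, 5% CO2. CFUs were counted before and after by PBS serial dilution on Streptococcus Selective Agar at 37 °C, 5% CO2. Three replicates.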

[18] = Quantification of IP6C in polymicrobial model culture; type: physicochemical; settings: after 24 hours in polymicrobial co-culture with phage, LC-MS/MS
In short: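 In the three phage-plus-compound polymicrobial cultures, 1 µL was sampled at start and at 24 h and quenched in 1 mL 90% acetonitrile. Analysis used a HILIC column with 20 mM ammonium acetate pH 9.2 containing medronic acid versus acetonitrile, gradient at 0.4 mL/min. MRM monitored 162.1→117 (quantifier) and 162.1→78.1 (qualifier), quantified against a pure-standard calibration curve.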

BaY2ThsB [19] = molecular target: T1, BaY2ThsB; test: IP6C-ADPR pull-down with BaY2ThsB; type: binding, Bacillus amyloliquefaciens Y2; settings: protein purified from E. coli cells grown with 1.25 mM IP6C
In short: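 E. coli TOP10 co-expressing DelTM-ThsA-TwinStrep and ThsB-His12 from one pBAD operon was induced at OD600 0.6 with 0.2% L-arabinose, with or without test compound, then grown overnight at 16 °C. ThsB was captured on His-tag magnetic beads, heat-denatured 5 min at 98 °C and centrifuged. Supernatant was analysed by LC-MS (extracted ion chromatogram of conjugate).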

BaY2ThsA^Macro [20] = molecular target: T2, BaY2ThsA^Macro; test: Saturation transfer difference; type: binding, Bacillus amyloliquefaciens Y2; settings: 10 µM BaY2ThsA^Macro, 1 mM IP6C-ADPR, competed with 1 mM ADPR
EcThsA^Macro = test: ITC experiment; type: binding, Escherichia coli

T2 sequence (I2C645 83-297): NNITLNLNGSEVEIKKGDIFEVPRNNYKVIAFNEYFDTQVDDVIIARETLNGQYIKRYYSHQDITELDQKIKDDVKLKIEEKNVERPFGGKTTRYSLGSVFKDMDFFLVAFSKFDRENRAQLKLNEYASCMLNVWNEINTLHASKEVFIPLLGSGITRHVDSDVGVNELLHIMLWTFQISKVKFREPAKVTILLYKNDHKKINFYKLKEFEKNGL
T1 sequence (I2C644 whole entry): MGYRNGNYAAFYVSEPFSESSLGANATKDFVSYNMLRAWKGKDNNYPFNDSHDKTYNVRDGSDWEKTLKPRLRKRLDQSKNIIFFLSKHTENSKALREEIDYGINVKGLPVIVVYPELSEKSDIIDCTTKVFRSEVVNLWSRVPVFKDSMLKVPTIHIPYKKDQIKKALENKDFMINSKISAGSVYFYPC

SMILES: Nc1ncnc2c1ncn2[C@@H]1O[C@H](COP(=O)(O)OP(=O)(O)OC[C@H]2OC(O)[C@H](O)[C@@H]2O)[C@@H](O)[C@H]1O (some centres unmarked) [ADPR]
- Kd [1]: 4.6 ± 0.5 µM

SMILES: c1ccn2ccnc2c1 [Compound 26, imidazo[1,2-a]pyridine]
- Inhibition of BaY2 Thoeris (phage-induced host population lysis), in words [2]: weak potency

SMILES: NC(=O)c1ccc2nccn2c1 [IP6C, imidazo[1,2-a]pyridine-6-carboxamide]
- IC50 ([2]; Bacillus amyloliquefaciens, read-out: IC50 (inhibition of BaY2 Thoeris)): 10 µM
- Phage reproduction of SPO1 on B. subtilis expressing BaY2 Thoeris [3]: promoted the reproduction of SPO1
- Intracellular NAD+ level (BaY2ThsB [4]; 500 µM of IP6C, after SPO1 infection): unchanged
- His-ADPR production by ThsB (BaY2ThsB [4]): abolished His-ADPR production
- Binding to ThsB (melting temperature shift) [5]: no significant binding
- Amount of His-ADPR bound to BaY2ThsA^Macro (BaY2ThsA^Macro [6]; E. coli co-expressing BaY2ThsA^Macro and BaY2ThsB grown with 1.25 mM IP6C): dramatically decreased
- IC50 [7]: 19 µM
- Phage propagation of Lit1 on P. aeruginosa PAO1:Thoeris II [8]: allowed P. aeruginosa phages to propagate
- IC50 [9]: 8200 µM
- Phage proliferation of NPV1 on E. faecalis OG1RF:Thoeris [10]: fully rescued phage proliferation
- IC50 [11]: 116 µM
- Phage propagation of Lit1 on P. aeruginosa MRSN11538 WT [12]: allowed Lit1 phages to successfully propagate
- Survival of mice treated with compound only (no phage) [13]: all mice died within one day
- Toxicity to mice ([14]; i.p., 50 μL of 20 mg/mL, observed 7 days): not toxic
- Food intake and body weight of mice ([14]; mice treated with IP6C): initially eat less and lose weight
- Toxicity to human cell lines [15]: not toxic
- S. aureus CFUs in polymicrobial mixture [16]: unaffected
- S. sanguinis CFUs in polymicrobial mixture [17]: unaffected
- Temporal stability: IP6C levels in co-culture [18]: no measurable decrease

SMILES: NC(=O)c1ccc2n(cc[n+]2[C@@H]2O[C@H](COP(=O)(O)OP(=O)(O)OC[C@H]3O[C@@H](n4cnc5c(N)ncnc54)[C@H](O)[C@@H]3O)[C@@H](O)[C@H]2O)c1 [IP6C-ADPR]
- Intracellular concentration of IP6C-ADPR (BaY2ThsB [4]; IPTG-inducible BaY2ThsB expression system, cells grown with IP6C, approximated with IP6C-ADPR standard): around 700 nM
- Co-purification of IP6C-ADPR with BaY2ThsB (BaY2ThsB [19]): did not co-purify with BaY2ThsB
- IP6C-ADPR detected in purified BaY2ThsA^Macro (BaY2ThsA^Macro [6]; protein co-expressed with BaY2ThsB in E. coli grown with 1.25 mM IP6C): no IP6C-ADPR was detected
- Binding to BaY2ThsA^Macro by STD NMR (BaY2ThsA^Macro [20]): binds poorly
- Binding to EcThsA^Macro by ITC (EcThsA^Macro): did not reveal any interpretable binding

SMILES: N[C@@H](Cc1c[nH]cn1)C(=O)O [histidine, reference compound]
- Binding to ThsB (melting temperature shift) [5]: no significant binding

SMILES: NC(=O)c1cccnc1 [nicotinamide]
- Inhibition of BaY2 Thoeris (phage-induced host population lysis), in words ([2]; listed as 9): fully inhibited the Thoeris defense
- His-ADPR production by ThsB (BaY2ThsB [4]): inhibited His-ADPR production
- IC50 [7]: 185 µM
- Phage propagation of Lit1 on P. aeruginosa PAO1:Thoeris II [8]: allowed P. aeruginosa phages to propagate
- IC50 [9]: 1500 µM
- Phage proliferation of NPV1 on E. faecalis OG1RF:Thoeris [10]: fully rescued phage proliferation
- IC50 [11]: 838 µM
- Phage propagation of Lit1 on P. aeruginosa MRSN11538 WT [12]: allowed Lit1 phages to successfully propagate
